Data taken from PMC6880868 (Cancer cell, 2019).

Legend:
[1] = target: STAT3 (Homo sapiens, UniProt P40763); assay: Fluorescence polarization; assay type: binding
Method in brief: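 Competitive fluorescence polarisation assay. Recombinant STAT3 (25 nM) was premixed 5 min with 2.5 nM 5-FAM-labelled STAT3 SH2-domain ligand. The mix was added to serially diluted test compound and read after 1 hr at room temperature. Buffer: 50 mM NaCl, 10 mM HEPES pH 7.5, 1 mM EDTA, 0.01% Triton X-100, 2 mM DTT. IC50 came from nonlinear regression and was converted to Ki.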

[2] = tested on: transcriptional activity of STAT3; assay: STAT3-luciferase reporter assay; assay type: cell-based, human; conditions: Homo sapiens, MOLM16, 24 h, read-out: IC50, transcriptional activity of STAT3
[3] = target: STAT1 (Homo sapiens, UniProt P42224); assay: Bio-Layer Interferometry binding, STAT1
Method in brief: (§1)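 Purified recombinant human STAT proteins were biotinylated, then direct binding of the test compound was measured by Bio-Layer Interferometry to give Kd.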

[4] = target: STAT2 (Homo sapiens, UniProt P52630); assay: Bio-Layer Interferometry binding, STAT2
Method in brief: as §1

[5] = target: STAT5A (Homo sapiens, UniProt P42229); assay: Bio-Layer Interferometry binding, STAT5A
Method in brief: as §1

[6] = target: STAT5B (Homo sapiens, UniProt P51692); assay: Bio-Layer Interferometry binding, STAT5B
Method in brief: as §1

[7] = target: mutated STAT3 proteins (Homo sapiens, UniProt P40763, Y705F); assay: Degradation of mutated STAT3 proteins in cells; assay type: cell-based; conditions: DLD-1/STAT3 Y705F/Y705F cells, 1 μM, 24 hr
[8] = tested on: mutated STAT3 proteins; assay: Degradation of mutated STAT3 proteins in cells; assay type: cell-based, human
[9] = target: monomeric and dimeric STAT3 protein (Homo sapiens, UniProt P40763); assay: Native electrophoresis and immunoblotting of STAT3 monomer/dimer; assay type: cell-based; conditions: MOLM-16, 1 μM, within 5 hr
[10] = target: DNA binding activity of STAT3 (Homo sapiens, UniProt P40763); assay: STAT3 DNA binding activity assay on nuclear extracts; assay type: cell-based; conditions: 1 μM, 8 hr, MOLM-16 and SU-DHL-1
Method in brief: (§2)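 Nuclear extraction: cells were swelled 15 min on ice in hypotonic HEPES pH 7.9/10 mM KCl buffer with DTT and phosphatase/protease inhibitors. NP-40 was added (0.5% final), and nuclei were extracted 15 min at 4°C in 0.4 M NaCl HEPES buffer, then cleared at 5,000 × g. ELISA: 5 μg extract was bound 1 hr at room temperature in TransAM STAT ELISA wells. Wells then received STAT antibody (1:1000, 1 hr), HRP secondary (1 hr) and colour development.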

[11] = tested on: DNA binding activities of STAT1, STAT5A or STAT5B; assay: STAT1, STAT5A, STAT5B DNA binding activity assay; assay type: cell-based, human; conditions: MOLM-16
Method in brief: as §2

[12] = tested on: transcriptional activities of STAT1 or STAT5A/B; assay: STAT1 and STAT5 dependent reporter cell lines; assay type: cell-based; conditions: STAT-dependent reporter cell lines
Method in brief: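 Reporter cells (1000–2000) were seeded in duplicate plates, one for luciferase and one for CellTiter-Glo viability. Test compound was added 4–6 hr later, and cells were cultured 24 or 48 hr. Firefly and Renilla luciferase were read, and signals were normalised to cell number from the viability plate.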

[13] = tested on: leukemia and lymphoma cell lines; assay: 4-day CellTiter Glo cell viability assay, leukemia and lymphoma cell line panel; assay type: cell-based, human
[14] = tested on: MOLM-16 cells; assay: RNA-seq analysis, MOLM-16; assay type: cell-based, human
[15] = tested on: MOLM-16 and SU-DHL-1 cell lines; assay: Cell cycle analysis by flow cytometry; assay type: cell-based, human; conditions: 1 μM, 48 hr
Method in brief: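 After treatment, cells were washed twice in cold PBS and fixed overnight in 50% ethanol. They were stained 1 hr at 4°C with PI (50 μg/ml) plus DNase-free RNase A (0.2 μg/ml), then analysed by flow cytometry.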

[16] = tested on: SU-DHL-1 and SUP-M2 cells; assay: Annexin V apoptosis assay; assay type: cell-based, human; conditions: 48 hr
Method in brief: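 Cells collected at the end of treatment, washed in cold PBS, stained with an Annexin V-FLUOS kit per the maker's protocol, and analysed by flow cytometry.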

[17] = tested on: mitochondrial STAT3; complex I and II; assay: Mitochondrial STAT3 and OXPHOS complex I/II enzyme activity; assay type: cell-based; conditions: 24 hours
[18] = Toxicity in immune competent mice; assay type: in vivo, CD-1 female mice
Method in brief: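 Female CD-1 mice were given test compound i.v. at 50 or 100 mg/kg, or vehicle (10% PEG400 + 90% PBS), three times weekly for three weeks. Body weight was recorded 2–3 times per week. At the end, blood and major organs were taken for haematology, serum chemistry, organ coefficients and histology.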

[19] = target: mouse STAT3 protein (Mus musculus, UniProt P42227); assay: Pharmacodynamics in mouse tissues; assay type: in vivo, CD-1 mice; conditions: single dose 100 mg/kg i.v.
Method in brief: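 Female outbred CD-1 mice received a single i.v. dose. At set time points, liver, spleen, heart and kidney were collected and analysed by immunoblotting.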

[20] = target: STAT3 protein (Mus musculus, UniProt P42227); assay: STAT3 degradation in murine cells; assay type: cell-based
[21] = tested on: STAT3 target genes; assay: qRT-PCR of STAT3 target genes in MOLM-16 cells; assay type: cell-based, human; conditions: MOLM-16, 1 μM, 8 hr
[22] = tested on: STAT proteins in MOLM-16 and SU-DHL-1 tumors; assay: Multiplexed quantitative proteomics in xenograft tumors; assay type: in vivo, mice; conditions: 25 mg/kg i.v., 6 hr
[23] = tested on: IKZF1, IKZF3, CK1α, GSPT1; assay: Immunoblotting of CRBN neo-substrates; assay type: cell-based, human; conditions: 24 hr; SD-36 0.5 μM, lenalidomide 1 μM
[24] = tested on: STAT3 target genes; assay: qRT-PCR of STAT3 target genes in MOLM-16 tumors; assay type: in vivo, SCID mice; conditions: single dose 25 mg/kg i.v.
Method in brief: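 SCID mice with MOLM-16 tumours received vehicle or test compound i.v. Total RNA was isolated from tumour lysates and STAT3 target genes were quantified by qRT-PCR.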

[25] = i.v. 50 and 100 mg/kg, three times a week for three weeks

Sequence of monomeric and dimeric STAT3 protein (P40763 whole entry): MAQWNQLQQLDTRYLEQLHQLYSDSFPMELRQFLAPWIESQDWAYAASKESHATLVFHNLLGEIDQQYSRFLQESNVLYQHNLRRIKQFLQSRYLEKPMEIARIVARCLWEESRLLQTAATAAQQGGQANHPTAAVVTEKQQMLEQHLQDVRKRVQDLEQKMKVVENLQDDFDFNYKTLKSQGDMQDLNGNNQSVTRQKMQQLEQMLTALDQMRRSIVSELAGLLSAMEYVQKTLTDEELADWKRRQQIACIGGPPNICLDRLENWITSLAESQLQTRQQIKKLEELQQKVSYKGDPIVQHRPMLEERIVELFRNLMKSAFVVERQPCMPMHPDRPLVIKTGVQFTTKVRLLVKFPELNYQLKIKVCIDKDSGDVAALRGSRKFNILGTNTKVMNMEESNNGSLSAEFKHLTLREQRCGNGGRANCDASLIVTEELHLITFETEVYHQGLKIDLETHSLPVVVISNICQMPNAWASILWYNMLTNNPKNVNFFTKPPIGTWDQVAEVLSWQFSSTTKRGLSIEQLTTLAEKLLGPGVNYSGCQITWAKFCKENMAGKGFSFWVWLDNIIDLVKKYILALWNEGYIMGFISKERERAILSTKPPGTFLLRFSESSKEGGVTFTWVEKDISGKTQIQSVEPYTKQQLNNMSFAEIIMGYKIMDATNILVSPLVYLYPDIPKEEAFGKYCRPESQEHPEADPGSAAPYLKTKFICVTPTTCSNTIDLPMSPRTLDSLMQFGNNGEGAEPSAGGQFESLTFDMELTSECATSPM
Sequence of DNA binding activity of STAT3 (P40763 whole entry): as above
Sequence of STAT5A (P42229 136-705): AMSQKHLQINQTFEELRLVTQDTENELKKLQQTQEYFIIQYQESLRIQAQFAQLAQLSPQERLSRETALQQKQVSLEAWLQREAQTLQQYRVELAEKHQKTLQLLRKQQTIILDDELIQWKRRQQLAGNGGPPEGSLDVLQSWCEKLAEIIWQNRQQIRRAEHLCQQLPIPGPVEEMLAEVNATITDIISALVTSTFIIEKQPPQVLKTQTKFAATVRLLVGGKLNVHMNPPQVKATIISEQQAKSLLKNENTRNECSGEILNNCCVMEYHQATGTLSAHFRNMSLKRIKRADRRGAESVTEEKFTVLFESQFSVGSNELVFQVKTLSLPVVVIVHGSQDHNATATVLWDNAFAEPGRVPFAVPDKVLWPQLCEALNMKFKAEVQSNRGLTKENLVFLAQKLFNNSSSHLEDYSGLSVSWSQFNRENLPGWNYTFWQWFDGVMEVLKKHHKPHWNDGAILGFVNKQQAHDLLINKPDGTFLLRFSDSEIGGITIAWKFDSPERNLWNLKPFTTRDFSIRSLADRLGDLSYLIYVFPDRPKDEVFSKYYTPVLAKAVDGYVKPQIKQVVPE
Sequence of STAT5B (P51692 138-710): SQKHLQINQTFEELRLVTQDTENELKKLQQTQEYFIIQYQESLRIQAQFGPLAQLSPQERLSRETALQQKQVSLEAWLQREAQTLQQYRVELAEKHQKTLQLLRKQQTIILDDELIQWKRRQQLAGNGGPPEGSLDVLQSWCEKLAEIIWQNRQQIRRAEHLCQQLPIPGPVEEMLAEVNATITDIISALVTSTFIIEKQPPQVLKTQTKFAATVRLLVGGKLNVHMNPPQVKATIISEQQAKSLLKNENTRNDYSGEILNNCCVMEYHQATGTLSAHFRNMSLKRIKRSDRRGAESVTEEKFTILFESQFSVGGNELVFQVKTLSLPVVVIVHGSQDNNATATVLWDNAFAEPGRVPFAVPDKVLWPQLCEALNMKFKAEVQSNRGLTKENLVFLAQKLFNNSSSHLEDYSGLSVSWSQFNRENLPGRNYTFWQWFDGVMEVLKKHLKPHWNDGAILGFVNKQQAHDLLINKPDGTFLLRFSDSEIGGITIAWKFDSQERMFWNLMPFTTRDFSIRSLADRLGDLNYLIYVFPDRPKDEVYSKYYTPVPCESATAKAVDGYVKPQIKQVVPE
Sequence of STAT3 (P40763 127-688): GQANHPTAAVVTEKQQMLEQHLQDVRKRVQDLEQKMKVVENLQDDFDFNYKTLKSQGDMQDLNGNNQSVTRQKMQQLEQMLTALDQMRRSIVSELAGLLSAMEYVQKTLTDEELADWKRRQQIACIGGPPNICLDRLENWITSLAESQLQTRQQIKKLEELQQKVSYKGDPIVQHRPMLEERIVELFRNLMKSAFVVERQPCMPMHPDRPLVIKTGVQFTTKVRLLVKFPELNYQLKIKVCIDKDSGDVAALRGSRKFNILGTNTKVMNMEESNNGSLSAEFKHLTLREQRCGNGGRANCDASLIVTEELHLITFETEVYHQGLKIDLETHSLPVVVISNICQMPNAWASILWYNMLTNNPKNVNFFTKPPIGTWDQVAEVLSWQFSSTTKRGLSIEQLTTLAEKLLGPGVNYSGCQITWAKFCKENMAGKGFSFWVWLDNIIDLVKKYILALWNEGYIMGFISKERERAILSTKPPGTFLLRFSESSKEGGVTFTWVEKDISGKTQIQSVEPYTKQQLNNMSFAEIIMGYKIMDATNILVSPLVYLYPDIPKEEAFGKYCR
Sequence of STAT3 protein (P42227 whole entry): as the sequence (P40763 whole entry) above, with E760D counted along it
Sequence of mouse STAT3 protein (P42227 whole entry): as the sequence (P40763 whole entry) above, with E760D counted along it
Sequence of mutated STAT3 proteins (Homo sapiens, UniProt P40763, Y705F) (Q96SW2 whole entry): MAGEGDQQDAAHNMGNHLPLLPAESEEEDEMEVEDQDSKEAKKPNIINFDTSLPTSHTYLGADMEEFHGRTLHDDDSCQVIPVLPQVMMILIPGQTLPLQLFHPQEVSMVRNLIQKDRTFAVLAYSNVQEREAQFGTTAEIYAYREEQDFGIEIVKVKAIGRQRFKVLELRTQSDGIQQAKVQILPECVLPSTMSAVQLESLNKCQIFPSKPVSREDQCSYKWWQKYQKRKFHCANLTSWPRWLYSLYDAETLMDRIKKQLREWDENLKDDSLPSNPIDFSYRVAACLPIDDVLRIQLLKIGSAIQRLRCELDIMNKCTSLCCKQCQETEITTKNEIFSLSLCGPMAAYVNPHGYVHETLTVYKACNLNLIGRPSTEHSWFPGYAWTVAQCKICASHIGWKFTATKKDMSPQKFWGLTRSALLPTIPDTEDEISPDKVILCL
Sequence of mutated STAT3 proteins (Homo sapiens, UniProt P40763, Y705F) (P40763 2-770 Y705F): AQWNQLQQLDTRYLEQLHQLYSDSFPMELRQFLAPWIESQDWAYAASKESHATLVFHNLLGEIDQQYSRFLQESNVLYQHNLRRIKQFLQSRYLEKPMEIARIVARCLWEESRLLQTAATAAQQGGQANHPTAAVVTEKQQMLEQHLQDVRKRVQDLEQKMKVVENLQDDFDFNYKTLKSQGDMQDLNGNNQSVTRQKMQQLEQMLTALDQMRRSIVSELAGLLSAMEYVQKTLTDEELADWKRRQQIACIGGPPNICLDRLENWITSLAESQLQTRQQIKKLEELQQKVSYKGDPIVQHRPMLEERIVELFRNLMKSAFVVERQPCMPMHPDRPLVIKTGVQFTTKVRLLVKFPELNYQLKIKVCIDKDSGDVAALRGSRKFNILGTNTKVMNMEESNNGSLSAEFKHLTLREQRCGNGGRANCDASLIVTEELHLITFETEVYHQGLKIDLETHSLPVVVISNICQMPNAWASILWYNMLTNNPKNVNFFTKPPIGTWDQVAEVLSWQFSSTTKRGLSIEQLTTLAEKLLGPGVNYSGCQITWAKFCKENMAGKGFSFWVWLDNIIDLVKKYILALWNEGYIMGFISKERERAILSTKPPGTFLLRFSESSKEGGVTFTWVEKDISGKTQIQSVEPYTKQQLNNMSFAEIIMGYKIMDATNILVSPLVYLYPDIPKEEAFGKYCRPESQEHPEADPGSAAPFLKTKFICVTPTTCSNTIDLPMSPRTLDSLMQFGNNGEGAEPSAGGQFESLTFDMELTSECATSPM
Sequence of STAT1 (P42224 132-713): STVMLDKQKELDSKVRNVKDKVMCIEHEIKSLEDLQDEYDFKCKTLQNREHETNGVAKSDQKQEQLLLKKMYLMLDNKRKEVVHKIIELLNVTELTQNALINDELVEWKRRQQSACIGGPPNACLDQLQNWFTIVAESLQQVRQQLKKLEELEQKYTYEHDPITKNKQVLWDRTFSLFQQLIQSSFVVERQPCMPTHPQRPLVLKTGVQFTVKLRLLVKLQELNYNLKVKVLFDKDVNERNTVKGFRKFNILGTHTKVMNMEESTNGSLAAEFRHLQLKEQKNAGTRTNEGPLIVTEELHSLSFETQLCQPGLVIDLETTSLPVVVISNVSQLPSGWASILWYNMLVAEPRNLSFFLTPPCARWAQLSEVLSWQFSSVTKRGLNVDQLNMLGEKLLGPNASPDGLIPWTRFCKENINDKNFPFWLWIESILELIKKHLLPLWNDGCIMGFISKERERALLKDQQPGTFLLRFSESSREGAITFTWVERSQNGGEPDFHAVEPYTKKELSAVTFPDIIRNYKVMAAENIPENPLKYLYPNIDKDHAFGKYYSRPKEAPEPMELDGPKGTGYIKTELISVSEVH
Sequence of STAT2 (P52630 138-702): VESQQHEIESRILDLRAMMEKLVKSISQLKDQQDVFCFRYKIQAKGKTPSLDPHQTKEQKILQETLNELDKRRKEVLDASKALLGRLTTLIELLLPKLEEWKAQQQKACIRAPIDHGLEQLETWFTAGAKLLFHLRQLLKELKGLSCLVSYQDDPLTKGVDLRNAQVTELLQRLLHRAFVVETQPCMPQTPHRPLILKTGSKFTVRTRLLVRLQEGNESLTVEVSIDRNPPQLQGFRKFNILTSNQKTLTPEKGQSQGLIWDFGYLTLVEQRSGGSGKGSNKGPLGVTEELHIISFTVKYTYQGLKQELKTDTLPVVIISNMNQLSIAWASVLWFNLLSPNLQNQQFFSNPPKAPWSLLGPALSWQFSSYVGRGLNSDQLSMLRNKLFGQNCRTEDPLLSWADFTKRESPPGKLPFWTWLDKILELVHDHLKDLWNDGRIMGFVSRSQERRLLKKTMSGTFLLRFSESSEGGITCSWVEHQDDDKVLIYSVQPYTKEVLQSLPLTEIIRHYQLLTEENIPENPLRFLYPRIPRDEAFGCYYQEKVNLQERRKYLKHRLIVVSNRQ

In the case of `NC(=O)CC[C@H](NC(=O)[C@@H]1CC[C@@H]2CCN(C(=O)CCCCCC#Cc3cccc4c3CN(C3CCC(=O)NC3=O)C4=O)C[C@H](NC(=O)c3cc4cc(C(F)(F)P(=O)(O)O)ccc4[nH]3)C(=O)N21)C(=O)NC(c1ccccc1)c1ccccc1` (stereo partly drawn) [SD-36, ((2-(((5S,8S,10aR)-8-(((S)-5-amino-1-(benzhydrylamino)-1,5-dioxopentan-2-yl)carbamoyl)-3-(8-(2-(2,6-dioxopiperidin-3-yl)-1-oxoisoindolin-4-yl)oct-7-ynoyl)-6-oxodecahydropyrrolo[1,2-a][1,5]diazocin-5-yl)carbamoyl)-1H-indol-5-yl)difluoromethyl)phosphonic acid], the Ki [1] is reported as 11 nM, the IC50 [2] is reported as 10 nM and the Kd [3] is reported as 1000 to 2000 nM. The Kd [4] was ~5000 nM, the Kd [5] was ~5000 nM and the Kd [6] was > 10000 nM. For the same compound, the “degradation of homozygous Y705F mutant STAT3” value [7] was “effectively degrades”, the “degradation of endogenous D661Y and K658R mutant STAT3” value ([8]; 1 μM, 24 hr) was “efficiently degrades” and the “degradation of STAT3 with mutations of Arg609 or Ser611/Ser613” value ([8]; transfected MDA-MB-231, 1 μM, 16 hr) was “resistant to degradation”. The “monomeric and dimeric STAT3 protein” value [9] was “completely depletes”, the “DNA binding activity of STAT3” value [10] was “abolishes” and the “DNA binding activities of STAT1, STAT5A or STAT5B” value [11] was “no significant effect”. The “transcriptional activities of STAT1 or STAT5A/B” value [12] was “minimal effect”, the “AML cell lines with strong growth-inhibitory activity” value ([13]; 9 AML cell lines) was 1 of 9 and the “lymphoma cell lines with potent activity” value ([13]; 9 lymphoma cell lines) was 5 of 9. For the same compound, the “genes down-regulated by ≥2-fold (p≤0.05)” value ([14]; MOLM-16, 1 μM, 8 hr) was 125 genes, the “genes up-regulated by ≥2-fold (p≤0.05)” value ([14]; MOLM-16, 1 μM, 8 hr) was 34 genes and the “genes down-regulated ≥2-fold (p≤0.05)” value ([14]; MOLM-16, 24 hr) was 301 genes. The “genes up- or down-regulated ≥2-fold (p≤0.05), total” value ([14]; MOLM-16, 24 hr) was 348 genes, the “genes up-regulated ≥2-fold (p≤0.05)” value ([14]; MOLM-16, 24 hr) was 47 genes and the cell cycle effect [15] was “profound G1 arrest”. The apoptosis [16] was “strong apoptotic cell death”, the “effect on complex I and II activity” value [17] was “did not have a substantial effect” and the “mitochondrial STAT3” value [17] was “effectively depleted”. For the same compound, the “numbers of neutrophils and platelets” value ([18]; 100 mg/kg, three times a week for three weeks) was “slightly increased”, the “creatinine, blood urea nitrogen, calcium, albumin and total blood protein” value ([18]; data not shown) was “no significant effect” and the “counts of red or white blood cells, lymphocytes, monocytes or eosinophils” value [18, 25] was “no significant changes”. The “systemic toxicity by body weight, organ coefficient and hematology” value [18, 25] was “no obvious systemic toxicity”, the “histology of mouse tissues” value ([18]; mouse, in vivo) was “no significant effects” and the body weight ([18]; reversible one week after withdrawal) was “moderate body weight gain”. For the same compound, the “mouse STAT3 protein in liver, spleen, heart and kidney” value [19] was “profound and durable depletion”, the “STAT3 protein degradation in murine cells” value [20] was “efficiently degraded” and the “expression of a set of STAT3 target genes” value [21] was “significantly down-regulated”. The “effect on other STAT proteins in tumors” value [22] was “no significant effect on other STAT proteins”, the “levels of IKZF1, IKZF3 and CK1α” value [23] was “very modest effect” and the “protein levels of GSPT1” value [23] was “not affected”. The “expression of a set of STAT3 target genes in tumors” value [24] was “significantly down-regulated”.
